Assay results taken from ChEMBL document CHEMBL2417544, “Design, synthesis and biological evaluation of azithromycin glycosyl derivatives as potential antibacterial agents” (2013).
Converted amounts (≈) assume the structure as drawn.

Tests used:
Format in all cases: functional
Streptococcus pneumoniae [1] = assay: Ratio of erythromycin A MIC80 to compound MIC80 for Streptococcus pneumoniae 746
Outline: (§1)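 Ratio of the reference macrolide's MIC80 (azithromycin or erythromycin A, tested in parallel) to the compound's MIC80. Both come from the same NCCLS broth dilution run: DMSO stocks serially diluted in medium, inoculated, 35 °C. MIC80 is the first well with about 80% lower growth than the drug-free control. Triplicate tests, means used.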

Streptococcus pneumoniae [2] = assay: Ratio of azithromycin MIC80 to compound MIC80 for Streptococcus pneumoniae 943; outline: as §1
Streptococcus pneumoniae [3] = assay: Ratio of erythromycin A MIC80 to compound MIC80 for Streptococcus pneumoniae 943; outline: as §1
Escherichia coli [4] = assay: Antibacterial activity against Escherichia coli ATCC 25922 by standard dilution assay
Outline: (§2)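 Broth dilution MIC per NCCLS guidance. Compounds dissolved in DMSO, serially diluted in growth medium, inoculated and incubated at 35 °C. MIC80 taken as the first well showing roughly 80% less growth than the drug-free well. Each test run three times; values are means of replicates.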

Staphylococcus aureus [5] = assay: Ratio of erythromycin A MIC80 to compound MIC80 for methicillin-susceptible Staphylococcus aureus MSSA-1; outline: as §1
Escherichia coli [6] = assay: Antibacterial activity against Escherichia coli 236 by standard dilution assay; outline: as §2
Streptococcus pyogenes = assay: Antibacterial activity against Streptococcus pyogenes 447 by standard dilution assay; outline: as §2
Streptococcus pneumoniae [7] = assay: Antibacterial activity against Streptococcus pneumoniae 746 by standard dilution assay; outline: as §2
Staphylococcus aureus [8] = assay: Antibacterial activity against Staphylococcus aureus ATCC 25923 by standard dilution assay
Outline: (§3)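 Broth dilution MIC per NCCLS guidance. Compounds dissolved in DMSO, serially diluted in growth medium, inoculated and incubated at 35 °C. MIC80 read as the first well with about 80% less growth than the drug-free well. Erythromycin and azithromycin were run as positive controls. Each test was done three times, and values are means of the replicates.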

Staphylococcus aureus [9] = assay: Antibacterial activity against methicillin-resistant Staphylococcus aureus MRSA-1 by standard dilution assay; outline: as §3
Staphylococcus aureus [10] = assay: Antibacterial activity against methicillin-susceptible Staphylococcus aureus MSSA-1 by standard dilution assay; outline: as §3
Streptococcus pneumoniae [11] = assay: Antibacterial activity against Streptococcus pneumoniae 943 by standard dilution assay; outline: as §2

SMILES	Ratio (Streptococcus pneumoniae [1])	Ratio (Streptococcus pneumoniae [2])	Ratio (Streptococcus pneumoniae [3])	MIC80 (Escherichia coli [4]) [µg/mL]	Ratio (Staphylococcus aureus [5])	MIC80 (Escherichia coli [6]) [µg/mL]	MIC80 (Streptococcus pyogenes) [µg/mL]	MIC80 (Streptococcus pneumoniae [7]) [µg/mL]	MIC80 (Staphylococcus aureus [8]) [µg/mL]	MIC80 (Staphylococcus aureus [9]) [µg/mL]	MIC80 (Staphylococcus aureus [10]) [µg/mL]	MIC80 (Streptococcus pneumoniae [11]) [µg/mL]
CC[C@H]1OC(=O)[C@H](C)[C@@H](O[C@H]2C[C@@](C)(OC)[C@@H](OC(=O)NCCO[C@@H]3O[C@H](CO)[C@@H](O)[C@H](O)[C@H]3O)[C@H](C)O2)[C@H](C)[C@@H](O[C@@H]2O[C@H](C)C[C@H](N(C)C)[C@H]2O)[C@](C)(O)C[C@@H](C)CN(C)[C@H](C)[C@H]2OC(=O)O[C@@]21C	8	4	8	128 (≈ 125 µM)	8	64 (≈ 62.5 µM)	16 (≈ 15.6 µM)	2 (≈ 1.95 µM)	8 (≈ 7.81 µM)	16 (≈ 15.6 µM)	2 (≈ 1.95 µM)	1 (≈ 0.976 µM)
CC[C@H]1OC(=O)[C@H](C)[C@@H](O[C@H]2C[C@@](C)(OC)[C@@H](OC(=O)NCCO[C@@H]3O[C@H](CO)[C@H](O)[C@H](O)[C@H]3O)[C@H](C)O2)[C@H](C)[C@@H](O[C@@H]2O[C@H](C)C[C@H](N(C)C)[C@H]2O)[C@](C)(O)C[C@@H](C)CN(C)[C@H](C)[C@H]2OC(=O)O[C@@]21C	8	4	8	128 (≈ 125 µM)		128 (≈ 125 µM)	64 (≈ 62.5 µM)	2 (≈ 1.95 µM)	32 (≈ 31.2 µM)	32 (≈ 31.2 µM)	4 (≈ 3.91 µM)	1 (≈ 0.976 µM)
CC[C@H]1OC(=O)[C@H](C)[C@@H](O[C@H]2C[C@@](C)(OC)[C@@H](OC(=O)NCCO[C@@H]3O[C@H](CO)[C@@H](O)[C@H](O)[C@@H]3O)[C@H](C)O2)[C@H](C)[C@@H](O[C@@H]2O[C@H](C)C[C@H](N(C)C)[C@H]2O)[C@](C)(O)C[C@@H](C)CN(C)[C@H](C)[C@H]2OC(=O)O[C@@]21C				128 (≈ 125 µM)		64 (≈ 62.5 µM)	32 (≈ 31.2 µM)	4 (≈ 3.91 µM)	8 (≈ 7.81 µM)	8 (≈ 7.81 µM)	8 (≈ 7.81 µM)	4 (≈ 3.91 µM)
CC[C@H]1OC(=O)[C@H](C)[C@@H](O[C@H]2C[C@@](C)(OC)[C@@H](OC(=O)NCCO[C@@H]3OC[C@@H](O)[C@H](O)[C@H]3O)[C@H](C)O2)[C@H](C)[C@@H](O[C@@H]2O[C@H](C)C[C@H](N(C)C)[C@H]2O)[C@](C)(O)C[C@@H](C)CN(C)[C@H](C)[C@H]2OC(=O)O[C@@]21C				256 (≈ 257 µM)		64 (≈ 64.4 µM)	16 (≈ 16.1 µM)	4 (≈ 4.02 µM)	8 (≈ 8.05 µM)	16 (≈ 16.1 µM)	16 (≈ 16.1 µM)	2 (≈ 2.01 µM)
CC[C@H]1OC(=O)[C@H](C)[C@@H](O[C@H]2C[C@@](C)(OC)[C@@H](OC(=O)NCCO[C@@H]3O[C@H](CO)[C@@H](O)[C@H]3O)[C@H](C)O2)[C@H](C)[C@@H](O[C@@H]2O[C@H](C)C[C@H](N(C)C)[C@H]2O)[C@](C)(O)C[C@@H](C)CN(C)[C@H](C)[C@H]2OC(=O)O[C@@]21C				128 (≈ 129 µM)		64 (≈ 64.4 µM)	64 (≈ 64.4 µM)	8 (≈ 8.05 µM)	4 (≈ 4.02 µM)	8 (≈ 8.05 µM)	8 (≈ 8.05 µM)	4 (≈ 4.02 µM)
CC[C@H]1OC(=O)[C@H](C)[C@@H](O[C@H]2C[C@@](C)(OC)[C@@H](OC(=O)NCCO[C@@H]3O[C@@H](C)[C@H](O)[C@@H](O)[C@H]3O)[C@H](C)O2)[C@H](C)[C@@H](O[C@@H]2O[C@H](C)C[C@H](N(C)C)[C@H]2O)[C@](C)(O)C[C@@H](C)CN(C)[C@H](C)[C@H]2OC(=O)O[C@@]21C				128 (≈ 127 µM)	8	128 (≈ 127 µM)	64 (≈ 63.5 µM)	8 (≈ 7.93 µM)	16 (≈ 15.9 µM)	8 (≈ 7.93 µM)	2 (≈ 1.98 µM)	4 (≈ 3.97 µM)
CC[C@H]1OC(=O)[C@H](C)[C@@H](O[C@H]2C[C@@](C)(OC)[C@@H](OC(=O)NCCO[C@@H]3O[C@H](CO)[C@@H](O[C@H]4O[C@H](CO)[C@@H](O)[C@H](O)[C@H]4O)[C@H](O)[C@H]3O)[C@H](C)O2)[C@H](C)[C@@H](O[C@@H]2O[C@H](C)C[C@H](N(C)C)[C@H]2O)[C@](C)(O)C[C@@H](C)CN(C)[C@H](C)[C@H]2OC(=O)O[C@@]21C				256 (≈ 216 µM)		128 (≈ 108 µM)	32 (≈ 27 µM)	16 (≈ 13.5 µM)	32 (≈ 27 µM)	16 (≈ 13.5 µM)	16 (≈ 13.5 µM)	8 (≈ 6.74 µM)
CC[C@H]1OC(=O)[C@H](C)[C@@H](O[C@H]2C[C@@](C)(OC)[C@@H](OC(=O)NCCO[C@@H]3O[C@H](CO)[C@@H](O[C@@H]4O[C@H](CO)[C@@H](O)[C@H](O)[C@H]4O)[C@H](O)[C@H]3O)[C@H](C)O2)[C@H](C)[C@@H](O[C@@H]2O[C@H](C)C[C@H](N(C)C)[C@H]2O)[C@](C)(O)C[C@@H](C)CN(C)[C@H](C)[C@H]2OC(=O)O[C@@]21C				256 (≈ 216 µM)		128 (≈ 108 µM)	64 (≈ 53.9 µM)	16 (≈ 13.5 µM)	16 (≈ 13.5 µM)	32 (≈ 27 µM)	32 (≈ 27 µM)	8 (≈ 6.74 µM)
CC[C@H]1OC(=O)[C@H](C)[C@@H](O[C@H]2C[C@@](C)(OC)[C@@H](O)[C@H](C)O2)[C@H](C)[C@@H](O[C@@H]2O[C@H](C)C[C@H](N(C)C)[C@H]2O)[C@](C)(O)C[C@@H](C)CN(C)[C@H](C)[C@@H](O)[C@]1(C)O [AZITHROMYCIN]				256 (≈ 342 µM)		256 (≈ 342 µM)	32 (≈ 42.7 µM)	8 (≈ 10.7 µM)	16 (≈ 21.4 µM)	16 (≈ 21.4 µM)	2 (≈ 2.67 µM)	4 (≈ 5.34 µM)
CC[C@H]1OC(=O)[C@H](C)[C@@H](O[C@H]2C[C@@](C)(OC)[C@@H](O)[C@H](C)O2)[C@H](C)[C@@H](O[C@@H]2O[C@H](C)C[C@H](N(C)C)[C@H]2O)[C@](C)(O)C[C@@H](C)C(=O)[C@H](C)[C@@H](O)[C@]1(C)O [ERYTHROMYCIN]				256 (≈ 349 µM)		256 (≈ 349 µM)	32 (≈ 43.6 µM)	16 (≈ 21.8 µM)	16 (≈ 21.8 µM)	16 (≈ 21.8 µM)	16 (≈ 21.8 µM)	8 (≈ 10.9 µM)
